Kir21 inh: Kir2.1 (mouse) channel inhibition; B-score at 10 µM; 310,000 compounds, 0.85% hits; P35561; HEK293-Kir2.1, FluxOR thallium flux fluorescence; hits give low values;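 active = fluorescence ratio B-score at or below minus 3 SD of library scores, with starting-brightness B-score within 2 SD, cut at about -4.2 in these data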;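 also: channel flux triggered by added potassium and thallium sulfate stimulus; B-score of peak minus minimum fluorescence over baseline after thallium stimulus; more negative B-score means stronger Kir2.1 block with less thallium influx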
KCNK3 inh: human KCNK3 channel inhibition, primary screen; O14649; CHO-KCNK3 thallium flux, FluxOR fluorescence; hits give low values; B-score at 10 µM; 340,000 compounds, 0.84% hits;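 active = B-score under library mean minus 4 SD, starting fluorescence ratio at most library mean plus 5 SD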;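 also: more negative B-score means stronger inhibition of thallium flux through KCNK3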
Target sequence (O14649 whole entry, looked up): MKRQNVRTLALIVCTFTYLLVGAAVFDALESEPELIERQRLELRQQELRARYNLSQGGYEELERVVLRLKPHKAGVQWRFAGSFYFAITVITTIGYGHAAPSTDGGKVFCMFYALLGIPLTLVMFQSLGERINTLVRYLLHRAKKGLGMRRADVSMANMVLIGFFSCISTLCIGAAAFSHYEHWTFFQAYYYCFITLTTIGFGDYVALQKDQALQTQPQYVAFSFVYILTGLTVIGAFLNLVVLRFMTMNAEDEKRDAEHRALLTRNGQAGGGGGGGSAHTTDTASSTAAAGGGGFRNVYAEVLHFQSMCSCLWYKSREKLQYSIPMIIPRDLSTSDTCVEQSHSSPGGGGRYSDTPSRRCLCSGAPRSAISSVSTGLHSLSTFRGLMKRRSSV
KCNK9 block: blocks the human KCNK9 two-pore domain potassium channel | Q9NPC2 | HEK293 KCNK9, FluxOR thallium flux fluorescence; hits give low values | B-score at 10 µM | 310,000 compounds, 1.2% hits;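 active = ratio B-score over 3 SD below the library mean, with starting fluorescence within 5 SD of its mean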;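 also: negative B-score means less thallium flux so channel inhibition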
hERG protect: shields human hERG channel from block by proarrhythmic agents. activation (rescue from dofetilide block), less the hit threshold, % at 10 µM. AID 1511. Q12809. 310,000 compounds, 0.51% hits. CHO-hERG, FluxOR thallium flux, dofetilide IC70 present;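 active = activation above the mean of controls blocked by dofetilide plus 5 SD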;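 also: thallium influx through hERG after potassium depolarization seen as dye fluorescence rise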
KCNQ1 inh: inhibitors of human KCNQ1 potassium channel; P51787; B-score at 10 µM; CHO-K1 KCNQ1, FluxOR thallium flux fluorescence; hits give high values; 310,000 compounds, 1.3% hits; AID 2642;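 active = compounds whose thallium flux B-score, printed positive for inhibition, exceeds three library SD while starting fluorescence stays within three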;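 also: channel opened by potassium depolarization with thallium stimulus after 20 min compound exposure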
KCNQ1 act: potentiates or activates the human KCNQ1 potassium channel; CHO-K1 KCNQ1, thallium flux FluxOR fluorescence; hits give high values; B-score at 10 µM; 310,000 compounds, 0.35% hits; AID 2648;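 active = fluorescence ratio B-score, a plate-corrected score, at least three library SD, with initial intensity B-score within 5 SD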
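Schedule – 37 °C overnight plating, 90-min dark dye load, 20-min compound pretreatment · System – stable KCNQ1 CHO-K1 line · Probe or stimulus – thallium- and potassium-containing depolarizing buffer · Measured by – kinetic FluxOR fluorescence, 10 s baseline plus 110 s post-stimulus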
* hit, by the source's call; i = inactive; . = not tested or not shown. Only some compounds are listed: those with a hit (about 3.7% of all), similar ones and a draw of the others.

SMILES	Kir21 inh	KCNK3 inh	KCNK9 block	hERG protect	KCNQ1 inh	KCNQ1 act
C=CCOc1ccc(/C=C/C(=O)Nc2ccc(C(=O)NC)cc2)cc1	-0.1	i	i	-2	i	i
COc1ccc(C2=NN(c3ccccc3)C(=O)/C2=C\c2ccc(O)c(OC)c2)cc1	0.63	i	i	-4	11*	i
Cc1nn(S(=O)(=O)c2ccccc2)c(C)c1S(=O)(=O)N1CCOCC1	-1.4	i	i	-5	i	i
COc1cccc(/C=N/n2c(SC)nnc2-c2ccccc2)c1O	1.7	i	i	2	i	15*
CCN1c2ccccc2-c2nc3ccccc3n2C1c1ccccn1 (centres undefined)	-0.06	-10*	i	-9	i	i
O=S(=O)(c1ccccc1)N1CCN(Cc2ccccc2)CC1	-0.23	i	i	1	i	i
CC(=NNc1nc2ccccc2s1)c1ccncn1	.	i	.	.	.	.
Cc1ccc(CS(=O)Cc2ccc(C(=O)N3CCN(c4ccccn4)CC3)o2)cc1 (centres undefined)	-1.7	i	i	-22	i	i
CCOCCCNC(=O)c1cn(CC)c2ccc(S(=O)(=O)N3CCCC3)cc2c1=O	1.3	i	i	-6	i	i
O=S(=O)(NCc1csc(-c2ccccc2)n1)c1ccc(Cl)s1	-4.6*	i	i	-13	i	i
COc1ccc(C2CC(O)(c3ccccc3)Oc3cc(OC)c(OC)c(OC)c32)cc1 (centres undefined)	0.65	i	i	-7	i	i
CCOC(=O)C1CCCN(C(=O)C(C)(C)Oc2ccc(Cl)cc2)C1 (centres undefined)	-5*	i	i	-14	i	i
O=C(CCS(=O)(=O)c1ccc(Br)cc1)N1CCCCCC1	-0.09	i	i	-7	i	i
O=C(COc1ccc2ccc(=O)oc2c1)NCCCN1CCCC1=O	-0.69	i	i	-12	i	i
Cc1ccc(C(=O)NCC(=O)Nc2ccc(Cl)cc2)s1	.	i	.	.	.	.
CC(=O)Nc1nc(=S)ss1	-0.1	i	i	-8	i	i
Cc1ccc(S(=O)(=O)Nc2ccc(Cl)cn2)cc1C	0.48	i	i	-3	i	i
CCOC(=O)C1CCCN(C(=O)C2CCN(S(=O)(=O)c3ccc4ccccc4c3)CC2)C1 (centres undefined)	0.38	i	i	-16	i	10*
COc1ccc(C(CNC(=O)c2cccc(S(=O)(=O)N3CCOCC3)c2)N2CCCC2)cc1 (centres undefined)	.	i	.	.	.	.
COc1ccc(N2CCCn3c2nc2c3c(=O)n(CCc3ccccc3)c(=O)n2C)cc1	-0.68	i	i	-7	i	i
COc1ccc(-c2nsc3c(N4CCCCC4)ncnc23)cc1	-2.2	i	i	8.0*	i	i
CC(C)(C)c1ccc(OCc2nc(-c3ccccn3)no2)c(Br)c1	-0.41	i	-6.8*	-8	i	i
CCc1ccc(C(=O)CSC2=C(C#N)C(c3ccco3)C(C(C)=O)=C(C)N2)cc1 (centres undefined)	-0.79	.	-11*	-10	i	i
c1ccc2c(c1)oc1c(Nc3ccc(CN4CCOCC4)cc3)ncnc12	-5*	i	i	-15	i	i
CCn1nnnc1SCC(=O)N1CCCc2ccccc21	2.2	i	i	-4	i	i
O=[N+]([O-])c1ccc(N2CCCCCC2)c([N+](=O)[O-])c1	-0.89	i	i	-16	i	i
COc1ccc2c(c1)-c1nc(/N=C/c3c(O)ccc4ccccc34)sc1CC2	0.02	i	i	-10	11*	i
O=C(NC(Cc1ccccc1)c1ccc2c(c1)OCCCO2)c1ccccc1F (centres undefined)	0.58	i	i	-9	i	i
CCOC(=O)C1CCCN(C(=O)C(C)Oc2ccc(Cl)cc2Cl)C1 (centres undefined)	-4.7*	i	i	-14	i	i
